One assay has as its target D(1A) dopamine receptor (Rattus norvegicus, UniProt P18901). Put plainly: Displacement of [3H]SCH-23390 from dopamine D1 receptor in rat striatum. In outline:
(§1)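 Competitive radioligand binding on membrane homogenates prepared from rat striatum tissue, following a previously published procedure.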
On the technique in general: Displacement assays read how much labelled ligand stays bound in the presence of the test substance.

Another assay has as its target D(2) dopamine receptor (Rattus norvegicus, UniProt P61169). Put plainly: Displacement of [3H]neomonapride from dopamine D2 receptor in rat striatum. In outline: as §1
The species entered for the next assay is Rattus norvegicus. Nature of the assay: Selectivity ratio of rat dopamine D2 receptor to rat dopamine D1 receptor.

The structures appear in SMILES notation.

Sequence of D(2) dopamine receptor (P61169 whole entry): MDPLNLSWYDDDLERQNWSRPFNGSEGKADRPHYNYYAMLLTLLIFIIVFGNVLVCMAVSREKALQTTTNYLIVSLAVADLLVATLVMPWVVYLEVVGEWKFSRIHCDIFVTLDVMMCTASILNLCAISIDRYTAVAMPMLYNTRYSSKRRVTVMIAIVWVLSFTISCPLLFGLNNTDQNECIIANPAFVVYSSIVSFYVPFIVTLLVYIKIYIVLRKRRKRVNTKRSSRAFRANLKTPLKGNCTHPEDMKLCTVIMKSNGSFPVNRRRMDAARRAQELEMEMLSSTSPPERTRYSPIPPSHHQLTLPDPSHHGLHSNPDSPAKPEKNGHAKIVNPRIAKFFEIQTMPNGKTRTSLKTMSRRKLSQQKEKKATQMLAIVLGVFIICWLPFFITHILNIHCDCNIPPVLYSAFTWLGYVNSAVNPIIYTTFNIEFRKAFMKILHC
Sequence of D(1A) dopamine receptor (P18901 whole entry): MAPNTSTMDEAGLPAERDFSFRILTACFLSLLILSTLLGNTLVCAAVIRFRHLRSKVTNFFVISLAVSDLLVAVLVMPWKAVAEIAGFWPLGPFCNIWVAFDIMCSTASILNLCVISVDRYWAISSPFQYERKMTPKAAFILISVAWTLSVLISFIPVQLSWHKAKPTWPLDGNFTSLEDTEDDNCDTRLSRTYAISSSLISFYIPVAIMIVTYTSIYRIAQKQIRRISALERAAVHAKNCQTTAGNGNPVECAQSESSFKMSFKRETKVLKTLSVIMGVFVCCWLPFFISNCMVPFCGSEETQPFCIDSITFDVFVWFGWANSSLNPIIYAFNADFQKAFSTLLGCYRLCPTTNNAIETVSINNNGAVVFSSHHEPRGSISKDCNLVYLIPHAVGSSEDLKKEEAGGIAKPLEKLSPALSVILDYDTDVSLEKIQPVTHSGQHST

One may read the Ki as the equilibrium dissociation constant of an inhibitor or competing ligand from its target. With `CN1CCc2cccc3c2[C@H]1Cc1cccc(O)c1-3`, the inhibition constant (Ki) at D(1A) dopamine receptor came out at 0.0265 µM; at D(2) dopamine receptor, 0.108 µM. In the assay listed under Rattus norvegicus, the Ratio Ki amounted to 0.24.

Consider `CCCN1CCc2cc(OC)cc3c2[C@H]1Cc1ccc(O)c(O)c1-3`, for which the values for the Ki on D(1A) dopamine receptor and on D(2) dopamine receptor were 6.45 µM and 0.0013 µM, respectively. Further, the Ratio Ki in the assay filed under Rattus norvegicus is 4860.

On to `COc1cc2c3c(c1)-c1c(O)cccc1C[C@H]3N(C)CC2`, for which the Ki on D(1A) dopamine receptor came out at 0.046 µM; on D(2) dopamine receptor, 0.235 µM. In addition, in the assay filed under Rattus norvegicus, the Ratio Ki turned out to be 0.19.

For `COc1cc2c3c(c1)-c1c(ccc(O)c1O)C[C@H]3N(C)CC2`, the results for the inhibitory constant (Ki) on D(1A) dopamine receptor and at D(2) dopamine receptor were greater than 10 µM and 0.0035 µM, respectively. In addition, in the assay listed under Rattus norvegicus, the Ratio Ki is greater than 2860.

Consider `CCN1CCc2cc(OC)cc3c2[C@H]1Cc1cccc(O)c1-3`, for which the Ki at D(1A) dopamine receptor worked out at 0.13 µM; on D(2) dopamine receptor it was 0.028 µM. Moreover, the Ratio Ki in the assay listed under Rattus norvegicus was 4.6.

In the case of `CCCCN1CCc2cc(OC)cc3c2[C@H]1Cc1cccc(O)c1-3`, the Ki at D(1A) dopamine receptor and at D(2) dopamine receptor was greater than 10 µM in each case.

The values are drawn from ChEMBL document CHEMBL1142298, “Synthesis and dopamine receptor affinities of N-alkyl-11-hydroxy-2-methoxynoraporphines: N-alkyl substituents determine D1 versus D2 receptor selectivity” (J Med Chem, 2008).
